The subject of series [1] is Trypanosoma cruzi. Briefly: Antitrypanosomal activity against Trypanosoma cruzi Tulahuen TcVI infected in Swiss mouse model of Chagas disease assessed as increase in host survival at 100 mg/kg once daily for 5 consecutive days through oral gavage starting on day 8 post infection measured 14 days post infection. It counts as functional, organism-based. Set-up: dose 100 mg/kg. A digest of the protocol:
(§1)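 Female Swiss mice (n = 5 per group) were infected with 25,000 blood-form T. cruzi Tulahuen TcVI trypomastigotes and dosed orally by gavage once daily for 5 days from day 8 pi.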

Series [2] has as its system Trypanosoma cruzi. As to the kind of experiment: Antitrypanosomal activity against Trypanosoma cruzi Tulahuen TcVI infected in Swiss mouse model of Chagas disease assessed as increase in host survival at 50 mg/kg once daily for 5 consecutive days through oral gavage starting on day 8 post infection measured 14 days post infection. It counts as functional, organism-based. On the set-up: dose 50 mg/kg. An outline of the steps:
as §1

Series [3] relates to Trypanosoma cruzi. As to the kind of experiment: Antitrypanosomal activity against Trypanosoma cruzi Tulahuen TcVI infected in Swiss mouse model of Chagas disease assessed as decrease in blood parasitemia level at 100 mg/kg once daily for 5 consecutive days through oral gavage starting on day 8 post infection measured 14 days post infection. It counts as functional. A digest of the protocol: (§2)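 Female Swiss mice (n = 5 per group) were infected with 25,000 blood-form T. cruzi Tulahuen TcVI trypomastigotes. From day 8 post-infection, they received once-daily oral gavage for 5 consecutive days. Blood trypomastigotes/mL were counted on days 8, 9, 12 and 14 pi, and efficacy was taken as decreased parasitemia versus vehicle-treated mice on day 14.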

The test system of series [4] is Trypanosoma cruzi. Briefly: Antitrypanosomal activity against Trypanosoma cruzi Tulahuen TcVI infected in Swiss mouse model of Chagas disease assessed as decrease in blood parasitemia level at 50 mg/kg once daily for 5 consecutive days through oral gavage starting on day 8 post infection measured 14 days post infection. Format: functional. An outline of the steps:
as §2

In another series the test system is L6. As to the kind of experiment: Cytotoxicity against rat L6 cells after 72 hrs by Alamar Blue assay. It counts as cell-based. Particulars: L6, 72 h. A digest of the protocol:
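Counter-screen for cytotoxicity in uninfected L6 rat skeletal muscle myoblasts, with IC50 recorded in µM.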
In general terms: The colour change of resazurin is a common sign of viable cells or microbes.

For series [5], the system named is Trypanosoma cruzi. Briefly: Antitrypanosomal activity against Trypanosoma cruzi Tulahuen TcVI extracellular trypomastigotes forms transfected with beta-galactosidase gene infected in rat L6 cells assessed as inhibition of parasite growth after 4 days. It counts as functional, organism-based. Conditions: L6, 96 h. An outline of the steps:
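L6 rat skeletal myoblasts were infected with extracellular trypomastigotes of β-galactosidase-transfected T. cruzi Tulahuen TcVI. After 48 h to establish infection, compound was added and incubation continued 4 days, exposing trypomastigote and intracellular amastigote forms.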

In series [6] the test system is Trypanosoma cruzi. Briefly: Antitrypanosomal activity against Trypanosoma cruzi Tulahuen TcVI infected in Swiss mouse model of Chagas disease assessed as increase in host survival at 20 mg/kg once daily for 5 consecutive days through oral gavage starting on day 8 post infection measured 14 days post infection. It counts as functional, organism-based. Set-up: dose 20 mg/kg. An outline of the steps: as §1

Series [7] relates to Trypanosoma cruzi. As to the kind of experiment: Antitrypanosomal activity against Trypanosoma cruzi Tulahuen TcVI infected in Swiss mouse model of Chagas disease assessed as decrease in blood parasitemia level at 20 mg/kg once daily for 5 consecutive days through oral gavage starting on day 8 post infection measured 14 days post infection. Format: functional. A digest of the protocol:
as §2

The next series has as its target CYP3A4/5 (Homo sapiens, UniProt P08684+P20815). Briefly: Inhibition of CYP3A4/5 in human liver microsomes assessed as reduction in testosterone-beta-hydroxylation. Format: ADME, Microsome. Particulars: probe testosterone. An outline of the steps:
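CYP3A4 inhibition measured as inhibition of testosterone β-hydroxylation, reported as IC50 (µM).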
Background: Liver microsomes are vesicles of endoplasmic reticulum, rich in cytochrome P450 enzymes.

A short description of series [8]: Kinetic solubility of the compound at pH 6.5 phosphate buffer by nephelometric analysis. Particulars: read-out: Kinetic_solubility. It counts as physicochemical. A digest of the protocol:
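Kinetic solubility in phosphate buffer at pH 6.5, determined by nephelometry and reported in µg/mL.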

Series [9] in a line: Selectivity index, ratio of IC50 for rat L6 cells to IC50 for Trypanosoma cruzi Tulahuen TcVI extracellular trypomastigotes forms. Format: toxicity, cell-based. Conditions: read-out: Ratio IC50. An outline of the steps:
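Ratio of the L6 myoblast cytotoxicity IC50 to the IC50 against β-galactosidase-expressing T. cruzi Tulahuen TcVI.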

Series [10] has as its system Mus musculus. As to the kind of experiment: AUC (0 to 7.5 hrs) in Swiss mouse at 50 mg/kg, po. On the set-up: time < 7.5 hr, dose 50 mg/kg, route oral. Format: ADME, organism-based, Plasma. Particulars: in vivo. A digest of the protocol: (§3)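 Non-infected male Swiss outbred mice received single oral gavage doses of 20, 50 and 100 mg/kg. […] Full-scan LC-MS was run on selected plasma samples to identify metabolites.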

In series [11] the test system is Mus musculus. Briefly: AUC (0 to 7.5 hrs) in Swiss mouse at 100 mg/kg, po. Conditions: in vivo. Set-up: time < 7.5 hr, dose 100 mg/kg, route oral. It counts as ADME, organism-based, Plasma. A digest of the protocol: as §3
The subject of series [12] is Mus musculus. As to the kind of experiment: AUC (0 to 7.5 hrs) in Swiss mouse at 20 mg/kg, po. It counts as ADME, organism-based, Plasma. On the set-up: time < 7.5 hr, dose 20 mg/kg, route oral. Particulars: in vivo. An outline of the steps: as §3
Series [13] is described as follows: Apparent half life in Swiss mouse at 20 to 100 mg/kg, po. Format: ADME, organism-based. Set-up: dose 20-100 mg/kg, route oral. Particulars: in vivo, read-out: t1/2(app) (converted). A digest of the protocol:
as §3

The subject of series [14] is Mus musculus. As to the kind of experiment: Toxicity in Swiss mouse at 20 to 100 mg/kg, po. Format: organism-based. Set-up: dose 20-100 mg/kg, route oral. Conditions: in vivo. A digest of the protocol:
as §3

The nature of series [15]: Tmax in Swiss mouse at 20 to 100 mg/kg, po. Format: ADME, organism-based. Conditions: in vivo. Set-up: dose 20-100 mg/kg, route oral. A digest of the protocol: as §3

Converted amounts (≈) assume the structure as drawn. The source made the active and inactive calls. The rule behind the calls is not given here. Some results are limits rather than exact numbers.

A word on the IC50: it is the concentration needed to halve the response being measured. For `CC[C@@H]([C@H](C)O)n1ncn(-c2ccc(N3CCN(c4ccc(OC[C@@H]5CO[C@@](Cn6cncn6)(c6ccc(F)cc6F)C5)cc4)CC3)cc2)c1=O` [POSACONAZOLE], the result in the series on Trypanosoma cruzi [1], in the series on Trypanosoma cruzi [2], in the series with Trypanosoma cruzi [3] and in the series on Trypanosoma cruzi [4] was Active. Besides, the IC50 in the series with L6 was more than 100 µM; with Trypanosoma cruzi [5], 0.0007 µM.
Take `CC(=O)N1CCN(C(c2ccc(Cl)cc2)c2cccnc2)CC1` (stereo not given) [listing 1 of 2 here]: the outcome with Trypanosoma cruzi [1], with Trypanosoma cruzi [2] and in the series with Trypanosoma cruzi [6] was Active. Further, the result in the series with Trypanosoma cruzi [3], in the series with Trypanosoma cruzi [4] and in the series with Trypanosoma cruzi [7] was inactive.
As for `O=C(C1CC1)N1CCN(C(c2cccnc2)c2ccc(Cl)cc2F)CC1` (stereo not given), the IC50 is 1.8 µM on CYP3A4/5, more than 100 µM with L6 and 0.026 µM with Trypanosoma cruzi [5]. For the same compound, the solubility kinetic in [8] was 50 µg/mL (≈ 134 µM). Besides, the selectivity ratio in [9] was more than 100.
Broadly, the AUC is the area under the concentration-time curve, a measure of exposure. A word on the Tmax: it is the time from dosing to the highest level. Consider `CC(=O)N1CCN(C(c2ccc(Cl)cc2)c2cccnc2)CC1.O=C(O)CC(O)(CC(=O)O)C(=O)O` (stereo not given), for which the AUC with Mus musculus [10] is 6.2 µM·h; in the series with Mus musculus [11] it was 9.4 µM·h; in the series on Mus musculus [12] it was 2.3 µM·h. The half-life in series [13] was 102 min. The Activity entry in the series on Mus musculus [14] is “Non-toxic”. In [15], the Tmax was 15 min.
`CS(=O)(=O)N1CCN(C(c2cccnc2)c2ccc(Cl)cc2F)CC1.O=C(O)CC(O)(CC(=O)O)C(=O)O` (stereo not given): the AUC is 60.2 µM·h with Mus musculus [10], 43.7 µM·h in the series with Mus musculus [11] and 7.2 µM·h with Mus musculus [12]. For the same compound, the half-life in series [13] is 126 min. For the same compound, the Activity result in the series on Mus musculus [14] is on record as “Non-toxic”. For the same compound, in series [15], the Tmax is 15 min.
As for `Cc1csc(C(=O)N2CCN(C(c3cccnc3)c3ccc(Cl)cc3F)CC2)n1` (stereo not given), the IC50 was found to be 2.8 µM at CYP3A4/5, 93 µM in the series with L6 and 0.036 µM in the series on Trypanosoma cruzi [5]. In series [8], the solubility kinetic was 50 µg/mL (≈ 116 µM). Also, in series [9], the selectivity ratio was more than 100.
As for `CC(=O)N1CCN(C(c2ccc(Cl)cc2)c2cccnc2)CC1` (stereo not given) [listing 2 of 2 here], the values for the IC50 at CYP3A4/5, with L6 and in the series on Trypanosoma cruzi [5] were 7.4 µM, more than 100 µM and 0.24 µM, respectively. Besides, the solubility kinetic in [8] is more than 100 µg/mL. Besides, in series [9], the selectivity ratio was more than 100.
Regarding `CS(=O)(=O)N1CCN(C(c2cccnc2)c2ccc(Cl)cc2F)CC1` (stereo not given) [listing 1 of 2 here], the outcome with Trypanosoma cruzi [1], with Trypanosoma cruzi [2] and in the series with Trypanosoma cruzi [6] was Active.
As to `CS(=O)(=O)N1CCN(C(c2cccnc2)c2ccc(Cl)cc2F)CC1` (stereo not given) [listing 2 of 2 here], the results for the Activity in the series with Trypanosoma cruzi [3], in the series on Trypanosoma cruzi [4] and in the series with Trypanosoma cruzi [7] were 96%, 95% and 73%, respectively. The IC50 on CYP3A4/5 is 1.3 µM; in the series with L6, more than 100 µM; with Trypanosoma cruzi [5] it was 0.035 µM. For the same compound, the solubility kinetic in [8] turned out to be 12.5 µg/mL (≈ 32.6 µM). Further, the selectivity ratio in series [9] was more than 100.
On to `CC(C)(C)NC(=O)N1CCN(C(c2cncnc2)c2ccc(Cl)cc2F)CC1` (stereo not given), for which the IC50 is 6.9 µM at CYP3A4/5, more than 100 µM with L6 and 0.054 µM with Trypanosoma cruzi [5]. Further, the solubility kinetic in series [8] is 50 µg/mL (≈ 123 µM). For the same compound, the selectivity ratio in series [9] was more than 100.
On to `O=S(=O)(c1ccccc1)N1CCN(C(c2cccnc2)c2ccc(Cl)cc2F)CC1` (stereo not given), for which the IC50 was 0.6 µM at CYP3A4/5, 42 µM in the series with L6 and 0.008 µM with Trypanosoma cruzi [5]. The solubility kinetic in [8] is less than 1.6 µg/mL. For the same compound, the selectivity ratio in [9] was more than 100.

The values above are taken from ChEMBL document CHEMBL2331102 (Bioorg Med Chem, 2013).
